Compound activity: PubChem BioAssay, several laboratories
ADAM10 inh: inhibitors of human ADAM10 | O14672 | recombinant ADAM10, EDANS/DABCYL FRET peptide cleavage, 3 h | inhibition, % at 7 µM | hit rate 0.62% among 370,000 | AID 720582;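 active = inhibition above a per-campaign cutoff equal to the mean of compounds falling between control-based bounds plus 3 SD, cut at about 20% in these data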;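 also: 0% = DMSO wells while the 100% control is not disclosed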
Target sequence (O14672 214-748 limits assumed): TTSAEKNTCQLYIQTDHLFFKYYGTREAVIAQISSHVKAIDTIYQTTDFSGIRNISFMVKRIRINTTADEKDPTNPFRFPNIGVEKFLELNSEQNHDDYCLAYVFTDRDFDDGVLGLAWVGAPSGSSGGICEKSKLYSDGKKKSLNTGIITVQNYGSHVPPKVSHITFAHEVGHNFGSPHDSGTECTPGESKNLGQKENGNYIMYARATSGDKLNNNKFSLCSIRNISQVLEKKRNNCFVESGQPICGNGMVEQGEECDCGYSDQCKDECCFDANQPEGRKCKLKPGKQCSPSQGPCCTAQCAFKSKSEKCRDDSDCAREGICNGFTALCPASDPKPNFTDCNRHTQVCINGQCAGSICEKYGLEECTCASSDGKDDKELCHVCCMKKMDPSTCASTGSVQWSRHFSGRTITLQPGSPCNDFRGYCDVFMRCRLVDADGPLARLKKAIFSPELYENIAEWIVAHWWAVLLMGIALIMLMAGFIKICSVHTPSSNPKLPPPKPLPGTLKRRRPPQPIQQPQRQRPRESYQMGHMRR
ADAM17 inh: inhibitors of human ADAM17; hit rate 0.83% among 370,000; recombinant ADAM17, EDANS/DABCYL FRET peptide cleavage; AID 720648; inhibition, % at 6.95 µM; P78536;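 active = inhibition above the mean of compounds lying between control limits plus 3 SD, set per campaign, cut at about 8.5% in these data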;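 also: 0% = DMSO-only wells as the low control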
SENP1 FRET inh: inhibitors of human SENP1 SUMO protease catalytic domain. hit rate 0.21% among 360,000. recombinant SENP1 catalytic domain, CyPet-SUMO1-YPet FRET cleavage. Q9P0U3. inhibition, % at 10 µM;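 active = inhibition at least 30% at 10 µM, raw YFP signal under a set limit, fluorescence ratio 0.5 to 1.5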;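 also: 0% = enzyme with DMSO and 100% = no enzyme wells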
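Material: hSENP1 catalytic domain, recombinant; medium: Tris pH 8 with BME, BSA, NP40 and catalase; compound: single concentration of 10 µM compound, 0.5% DMSO final; technique: FRET read of cyan and yellow fluorescence; timing: 50 min enzyme reaction, room temperature, light-protected; reagent: SFCypet-SUMO1-SFYpet substrate at 25 nM; control set: no-enzyme low, enzyme-DMSO high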
FAS TE block: inhibitors of human fatty acid synthase thioesterase domain; P49327; recombinant FAS-TE, OMFH fluorogenic substrate, fluorescence endpoint; inhibition, % at 15 µM; hit rate 0.67% among 360,000; AID 602261;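 active = compounds whose normalised, plate-corrected inhibition of enzyme fluorescence in the single-dose primary screen is 50% or more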;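 also: 0% = DMSO with enzyme and 100% = substrate without enzyme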
ADAM10 counter: inhibits human ADAM10 in ADAM17 exosite counter-screen. shares compounds with ADAM17 inh. recombinant ADAM10, EDANS/DABCYL FRET peptide cleavage, 3 h. inhibition, % at 6.95 µM. hit rate 47% among 2,900. AID 743256;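 active = mean inhibition over the triplicate runs exceeds the activity threshold set in the earlier primary screen, cut at about 20% in these data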;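 also: 0% = DMSO wells and 100% = marimastat wells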
ADAM17 confirm: confirmation of inhibitors of human ADAM17. shares compounds with ADAM17 inh. recombinant ADAM17, EDANS/DABCYL QFRET peptide cleavage. inhibition, % at 6.95 µM. hit rate 65% among 2,900;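 active = mean inhibition across replicates above the hit cutoff set in the primary screen, cut at about 8.5% in these data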;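 also: 0% = DMSO wells and 100% = marimastat wells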
Starred values were filed as active, the others as inactive; i = inactive; . = not tested or not shown. Rows were chosen to be rich in hits. Some 1.9% of all compounds tested hit in one or more screens of this group.

SMILES	ADAM10 inh	ADAM17 inh	SENP1 FRET inh	FAS TE block	ADAM10 counter	ADAM17 confirm
CCOC(=O)CC[C@@]1(C(=O)OCC)C[C@@H](CC(=O)NCc2ccc(OC)c(OC)c2)C(=O)N2CCCC=C21	-0.8	-0.1	.	.	.	.
COC(=O)[C@]12C[C@H](CC(=O)NCC3CCCCC3)C(=O)N(Cc3ccc(Cl)cc3Cl)C1=C[C@H](C(C)C)O[C@@H]2C1CC1	-0.3	-0.6	.	.	.	.
CCCCNS(=O)(=O)CC1NCc2ccc(C)cc21 (configuration not stated)	-3.6	-2.5	.	.	.	.
O=S1(=O)c2ccc(Br)cc2OC[C@H](Cc2ccccc2)N1Cc1cn(Cc2ccc(Cl)cc2)nn1	-6.3	-4.2	.	.	.	.
Cc1nc2cc[nH]n2c(=O)c1CCc1ccccc1	-25.4	-13.8	.	.	.	.
CCOc1ccc(CCNC(=O)c2ccc(Oc3ccccc3)cc2)cc1OCC	-3.5	-2.6	.	.	.	.
Nc1nonc1C(=O)NCCNCc1cc(Br)ccc1OCc1ccccc1F	24.8*	13.7*	0.3	5.9	2.4	5.2
Cc1nn(-c2ccccc2)c2sc(C(=O)NCCc3ccccc3)cc12	-4.9	2.1	.	.	.	.
O=[N+]([O-])c1ccc(-c2cnc(SC(c3ccccc3)c3ccccc3)[nH]2)cc1	17.0	10.0*	-20.2	39.3	33.5*	13.9*
C#CCN(C[C@@H]1[C@@H](OC(=O)Nc2cccs2)[C@@H](OC(=O)Nc2cccs2)Cn2c(=O)n(CCCCCC)c(=O)n21)S(=O)(=O)c1ccc(C)cc1	18.0	10.5*	-3.5	21.1	19.8	10.4*
CCOc1ccc(N(CC(=O)Nc2c(C)n(C)n(-c3ccccc3)c2=O)S(=O)(=O)c2cccc3cccnc23)cc1	-14.0	-2.5	.	.	.	.
CC1CCCC(C)N1C(=O)COC(=O)COc1ccc(C#N)cc1 (configuration not stated)	1.8	9.8*	2.7	-1.8	4.0	7.2
O=C(NCCc1c[nH]c2ccccc12)OCc1cn(-c2cccc(C(F)(F)F)c2)nn1	5.2	4.4	.	.	.	.
O=C(CCc1ccccc1-c1ccccc1CCNC(=O)COCc1ccccc1)NCc1ccccc1	1.2	5.0	.	.	.	.
Cc1c(Cl)cccc1NC(=S)NCCC(c1ccccc1)c1ccccc1	15.1	9.2*	2.4	22.4	20.8*	10.0*
COc1ccc(NC(=O)Nc2ccc3c(c2)CC(=O)N([C@H](C)CO)C[C@H](C)[C@H](CN(C)Cc2ccc(C(=O)O)cc2)O3)cc1	7.5	9.0*	1.8	-6.7	9.6	7.5
CC(=O)O[C@@H](Cc1ccc(O)cc1)C(=O)CC(C)C	4.9	9.2*	-1.7	-6.3	1.3	2.1
COc1ccc(Cn2cc(CN3[C@@H](CC(C)C)COc4cccc(F)c4S3(=O)=O)nn2)cc1	-1.0	-3.9	.	.	.	.
CS(=O)(=O)c1ccc(-c2csc(C(O)(c3ccccc3)C(F)(F)F)n2)cc1 (configuration not stated)	10.3	5.2	-1.2	31.9	.	.
CCCCCC(=O)N1C[C@H](n2cc(COC(=O)c3ccccc3)nn2)[C@@H](O)C[C@@H]1c1ccc(C)cc1	16.3	9.8*	-0.1	18.6	32.5*	17.0*
CCCCCCCCN1C(=O)[C@@H](CC(=O)N2CCN(C(=O)OCC)CC2)C[C@@]2(C(=O)OC)C1=C[C@H](COCc1ccccc1)O[C@@H]2C	4.9	1.6	.	.	.	.
OC(c1ccc(F)c(F)c1)c1nc(-c2csc3ccccc23)cs1 (configuration not stated)	10.0	5.8	3.2	18.5	.	.
CCC(=O)OCCCN1C(=O)CCC12CCC(C)CC2 (configuration not stated)	2.9	0.2	.	.	.	.
C[C@@H](c1ccccc1)N1C[C@H](COCc2ccccc2)Oc2cc(N3CC[C@@H](O)C3)ccc2S1(=O)=O	11.9	10.4*	0.9	39.6	16.4	6.5
CCOC(=O)CC[C@H]1CC[C@]2(CCCN(C(=O)c3ccc4ccccc4n3)C2)O1	-4.0	-3.4	.	.	.	.
SMILES	ADAM10 inh	ADAM17 inh	SENP1 FRET inh	FAS TE block	ADAM10 counter	ADAM17 confirm
O=[N+]([O-])c1cccc2ccc(/C=C/c3ccc(Cl)cc3)nc12	9.5	6.2	13.2	33.3	.	.
Cc1csc(NC(=O)CSc2ccc([N+](=O)[O-])cn2)n1	11.2	8.7*	0.6	43.5	-0.4	1.0
COc1ccccc1NC(=O)c1ccc(S(=O)(=O)N(C)c2ccccc2OC)cc1	-17.1	6.5	2.0	21.7	.	.
Cc1c(C=O)c2ccccn2c1C(=O)c1ccc(F)cc1	12.1	10.1*	0.3	9.2	-4.2	2.6
CCCCCCCCN1C(=O)[C@@H](CC(=O)NCc2cccc(C(F)(F)F)c2)C[C@@]2(C(=O)OC)C1=C[C@H](C(C)C)O[C@@H]2C1CC1	-0.1	-1.1	.	.	.	.
COc1cccc(C(=O)c2c(-c3ccccc3)ncc3cc(OC)c(OC)cc23)c1	10.8	12.7*	1.4	25.1	17.2	19.0*
Cc1cccc(N2CCN(S(=O)(=O)c3ccc4c(c3)C(C)(C)C(=O)N4C)CC2)c1C	19.6	8.8*	2.6	23.5	2.8	8.0
O=C(Nc1cccc(Cl)c1)c1ccc(F)c(S(=O)(=O)NCc2ccc3c(c2)OCO3)c1	17.6	8.7*	0.8	13.8	24.3*	12.9*
CCOC(=O)N[C@H](C(=O)N1CCC[C@H]1C(=O)NCCc1ccccc1Cl)C1CCCCC1	-4.2	-1.3	.	.	.	.
COCCN1Cc2cc(C(=O)OC)c3c(c2C1=O)c1cc(OC)ccc1n3C(=O)c1ccccc1	-20.6	-10.4	.	.	.	.
C[C@H](CO)N1C[C@H](C)[C@@H](CN(C)Cc2ccc(C(=O)O)cc2)OCCCC[C@H](C)Oc2ccc(NC(=O)CCC(F)(F)F)cc2C1=O	-4.6	-2.9	.	.	.	.
CCOC(=O)c1c(O)cc(OC)cc1CCc1ccccc1	-2.4	9.9*	-12.8	24.1	9.2	8.1
COc1ccc([C@H]2CC(=O)C=C(c3ccc4ncccc4c3)C2)cc1	-9.5	-3.0	1.5	5.4	.	.
CCOC(=O)c1c(NC(=O)C2C3CCC(O3)C2C(=O)O)sc(C)c1-c1ccc(F)cc1 (configuration not stated)	-4.5	-6.5	3.5	-2.8	.	.
CC(C)Cn1c(N)c(C(=O)COC(=O)c2ccc(O)cc2O)c(=O)n(C)c1=O	0.8	4.8	2.5	0.1	.	.
Cc1ccc(OCC(=O)Nc2ccc([N+](=O)[O-])cc2)cc1	12.3	4.4	0.5	-5.4	.	.
COc1ccc(C)cc1NC(=O)NNC(=O)C(C)Oc1ccc([N+](=O)[O-])cc1 (configuration not stated)	16.0	9.0*	1.8	9.6	13.3	9.0*
CN(C)/C=N/c1ncnc2c1cnn2-c1ccc(C(F)(F)F)cn1	14.2	9.2*	2.1	-10.3	-5.7	1.9
O=C(Nc1cccc(-n2cccn2)c1)C1CCCN(Cc2ccccc2F)C1 (configuration not stated)	-2.9	11.4*	-2.1	7.5	-8.7	-0.6
O=C(NCC(=O)N1CCN(C(c2ccccc2)c2ccccc2)CC1)c1ccccc1Br	14.2	12.2*	0.3	15.1	20.1*	11.9*
Cc1ccc2cc(C=C(C#N)C#N)c(N3CCCCC3)nc2c1	-109.6	-39.7	-1.1	-0.1	.	.
O=C(CN1CCN(S(=O)(=O)c2ccccc2)CC1)Nc1ccc([N+](=O)[O-])cc1	17.4	0.7	1.6	6.6	.	.
